Columns and labels:
[1] = system: PDE1A/B/C, PDE2A, PDE3A/B, PDE4A/B/C/D, PDE5A, PDE7A, PDE8A, PDE9A; experiment: PDE selectivity panel, fluorescence polarization, single dose 5 μmol/L; assay type: biochemical; conditions: concentrations up to 5 μmol/L
[2] = biological target: PDE10A (Homo sapiens, UniProt Q9Y233); experiment: PDE10A inhibition, fluorescence polarization; assay type: biochemical
How it was run: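 Test compound was dissolved in DMSO, stored at −20 °C and tested in a 10-point, 3-fold serial dilution from a top concentration of 1 µmol/L (n = 3). Enzyme activity was read by fluorescence polarization, and IC50 was derived from the concentration–response data.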

Chain of PDE10A (Q9Y233 whole entry): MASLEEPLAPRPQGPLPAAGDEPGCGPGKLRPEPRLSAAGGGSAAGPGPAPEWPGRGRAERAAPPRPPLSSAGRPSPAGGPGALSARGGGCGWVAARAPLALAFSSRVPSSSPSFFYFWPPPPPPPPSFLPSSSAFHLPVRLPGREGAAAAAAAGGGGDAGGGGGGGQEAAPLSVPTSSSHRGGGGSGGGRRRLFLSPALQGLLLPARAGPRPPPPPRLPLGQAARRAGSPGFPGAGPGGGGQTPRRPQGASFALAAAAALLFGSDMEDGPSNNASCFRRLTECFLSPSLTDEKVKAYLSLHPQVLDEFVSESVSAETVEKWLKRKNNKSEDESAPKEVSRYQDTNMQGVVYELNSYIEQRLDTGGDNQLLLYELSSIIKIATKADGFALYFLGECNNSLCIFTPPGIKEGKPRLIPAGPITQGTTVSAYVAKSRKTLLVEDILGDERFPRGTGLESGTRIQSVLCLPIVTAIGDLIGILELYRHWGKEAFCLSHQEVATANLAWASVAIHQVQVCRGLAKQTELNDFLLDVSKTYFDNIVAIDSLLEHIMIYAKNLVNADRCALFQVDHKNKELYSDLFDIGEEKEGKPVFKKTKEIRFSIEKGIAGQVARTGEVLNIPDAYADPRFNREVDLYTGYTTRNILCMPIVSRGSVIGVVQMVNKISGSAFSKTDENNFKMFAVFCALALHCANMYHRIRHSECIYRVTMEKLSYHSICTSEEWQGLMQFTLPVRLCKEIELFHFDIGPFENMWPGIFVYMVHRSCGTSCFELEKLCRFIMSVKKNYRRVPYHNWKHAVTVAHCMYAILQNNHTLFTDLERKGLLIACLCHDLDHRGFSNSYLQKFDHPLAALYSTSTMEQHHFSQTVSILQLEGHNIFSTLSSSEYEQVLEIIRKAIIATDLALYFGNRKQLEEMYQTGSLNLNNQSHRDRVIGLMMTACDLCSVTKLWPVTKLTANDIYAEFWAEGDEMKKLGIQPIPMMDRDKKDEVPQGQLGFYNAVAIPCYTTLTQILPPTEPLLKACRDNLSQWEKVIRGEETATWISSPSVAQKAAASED

Cc1ccc2c(=O)n(-c3ccc(F)cc3)c(CCN3C(=O)c4cccc(OC(C)C)c4C3=O)nc2c1 [compound 9, 2-(2-(3-(4-Fluorophenyl)-7-methyl-4-oxo-3,4-dihydroquinazolin-2-yl)ethyl)-4-isopropoxyisoindoline-1,3-dione]
inhibition of other PDE subtypes [1]: no significant inhibition
IC50 [2]: 2.07 nM

From article PMC9279629 (Acta Pharmaceutica Sinica. B, 2021)
